The record followed here is ChEMBL document CHEMBL4257586, “Polyheteroaryl Oxazole/Pyridine-Based Compounds Selected in Vitro as G-Quadruplex Ligands Inhibit Rock Kinase and Exhibit Antiproliferative Activity” (J Med Chem, 2018).

Assay [1] concerns the target Rho-associated protein kinase 1 (Homo sapiens, UniProt Q13464). The experiment in a line: Inhibition of ROCK1 (unknown origin) by ATP competition assay. The method in brief: (§1)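 Recombinant kinases assayed in duplicate by radioactive filter-binding assay with 33P-ATP; no-compound controls run and each plate validated by Z′. IC50 values determined.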
The test system of another assay is U-87 MG. The experiment in a line: Antiproliferative activity against human U87 cells after 72 hrs by MTS assay. The assay is classed as functional, cell-based, U-87MG ATCC. The method, boiled down: (§2)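 Cells seeded at day 0 in 96-well plates, serial compound dilutions added at day 1; viable cells read 72 h after drug addition by MTS tetrazolium assay, in triplicate. IC50 taken as concentration halving cell growth. One first trial, then two additional experiments on selected compounds.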
In general terms: Formazan colour is commonly taken as a measure of viable cells.

Assay [2] concerns M21. The experiment in a line: Antiproliferative activity against human M21 cells after 72 hrs by MTS assay. The assay is classed as functional, cell-based. The following applies: M21, 72 h. The method in brief:
as §2

Assay [3] concerns Quadruplex DNA. The experiment in a line: Binding affinity to 6-FAM labeled human telomeric F21T G-quadruplex DNA assessed as change in melting temperature at 1 uM in K+ rich buffer (10 mM KCl, 90 mM LiCl, 10 mM Li cacodylate) by FRET assay. It is filed as nucleic-acid assay. The method in brief:
(§3)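 FRET melting in duplicate. Dual-labelled oligo (6-FAM/TAMRA) at 0.2 μM with ligand at 1 μM, in 10 mM Li cacodylate pH 7.2. Buffer was 10 mM KCl + 90 mM LiCl for F21T and 1 mM KCl + 99 mM LiCl for FMycT. Sample annealed 90 °C 5 min, cooled to 4 °C overnight. Equilibrated 5 min at 25 °C, then ramped 0.5 °C/min to 95 °C. FAM read 492/516 nm, normalized; Tm taken at the fitted inflection point.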

The test system of assay [4] is Quadruplex DNA. The experiment in a line: Binding affinity to c-Myc G-quadruplex DNA (unknown origin) by fluorescence spectrophotometric analysis. It is filed as nucleic-acid assay. The method, boiled down:
(§4)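 Fluorescence titration in 10 mM lithium cacodylate pH 7.2 with 100 mM KCl, 1 cm quartz cell. Ligand at 0.5 μM, excited at 330 or 340 nm, with increasing DNA added (22AG, c-Myc or ds26). Emission over 340/350–650 nm plotted against DNA concentration and fitted by Hill equation to give apparent Ka (1:1).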

The next assay has as its system A549. The experiment in a line: Cytotoxicity against human A549 cells assessed as presence of large vesicles at 1 uM after 24 to 48 hrs by Hoechst 33342 staining-based laser confocal microscopy. It is filed as functional, cell-based.
The target of another assay is T1, Myotonin-protein kinase (Homo sapiens, UniProt Q09013).
T1 sequence (Q09013 whole entry): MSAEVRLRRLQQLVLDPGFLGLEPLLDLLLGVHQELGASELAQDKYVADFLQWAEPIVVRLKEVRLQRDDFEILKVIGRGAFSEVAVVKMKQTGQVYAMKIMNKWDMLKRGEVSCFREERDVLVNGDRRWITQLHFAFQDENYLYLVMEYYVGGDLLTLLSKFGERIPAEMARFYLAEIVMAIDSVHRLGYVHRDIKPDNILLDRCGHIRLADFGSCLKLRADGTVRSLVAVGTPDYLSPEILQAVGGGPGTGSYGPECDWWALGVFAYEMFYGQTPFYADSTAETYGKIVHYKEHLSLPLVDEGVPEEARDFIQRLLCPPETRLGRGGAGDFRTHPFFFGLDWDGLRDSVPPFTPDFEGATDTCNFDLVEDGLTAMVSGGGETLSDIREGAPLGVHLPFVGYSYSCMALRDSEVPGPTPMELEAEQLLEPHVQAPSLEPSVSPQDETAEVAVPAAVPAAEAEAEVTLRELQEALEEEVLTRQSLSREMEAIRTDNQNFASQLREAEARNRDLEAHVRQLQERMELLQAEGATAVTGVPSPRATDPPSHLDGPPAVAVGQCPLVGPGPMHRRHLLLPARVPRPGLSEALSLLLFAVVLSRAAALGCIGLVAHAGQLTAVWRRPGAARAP
The experiment in a line: Inhibition of DMPK (unknown origin) by ATP competition assay. The method, boiled down: as §1

Assay [5] concerns dsDNA. The experiment in a line: Binding affinity to duplex 26 DNA (unknown origin) by fluorescence spectrophotometric analysis. The assay is classed as nucleic-acid assay. The method in brief:
as §4

In assay [6] the test system is dsDNA. The experiment in a line: Binding affinity to duplex 26 DNA (unknown origin) assessed as change in melting temperature at 1 uM by FRET. The assay is classed as nucleic-acid assay.
In assay [7] the test system is M21. The experiment in a line: Antiproliferative activity against alpha5-integrin lacking human M21 cells after 72 hrs by MTS assay. It is filed as functional, cell-based. The following applies: M21, 72 h. The method, boiled down: as §2
The species named for assay [8] is Homo sapiens. The experiment in a line: Selectivity index, ratio of IC50 for inhibition of ROCK1 (unknown origin) to IC50 for inhibition of ROCK2 (unknown origin).
For a further assay, the system named is NCI-H358. The experiment in a line: Antiproliferative activity against human NCI-H358 cells after 72 hrs by MTS assay. It is filed as functional, cell-based. The following applies: NCI-H358, 72 h. The method, boiled down:
as §2

The test system of assay [9] is Quadruplex DNA. The experiment in a line: Binding affinity to 22AG G-quadruplex DNA (unknown origin) by fluorescence spectrophotometric analysis. It is filed as nucleic-acid assay. The method in brief: as §4
Assay [10] deals with HeLa. The experiment in a line: Induction of double stranded DNA breaks in human HeLa cells assessed as gamma-H2Ax phosphorylation at 2 uM after 24 to 48 hrs by Hoechst 33342 staining-based laser confocal microscopy. It is filed as functional, cell-based.
The target of assay [11] is T2, Rho-associated protein kinase (Homo sapiens) (UniProt O75116+Q13464). The experiment in a line: Inhibition of ROCK in human Hela cells assessed as formation of long neurite-like extensions at 2 uM by phalloidin-based immunofluorescence assay. The assay is classed as cell-based. The method, boiled down:
(§5)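 HeLa cells on glass coverslips treated overnight at 2 μM or with DMSO control, then fixed in 4% formaldehyde for 10 min at 37 °C. Actin stained with phalloidin; α-tubulin or anti-phospho-Tyr focal points also labelled, plus DNA. Imaged by confocal microscopy.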

Assay [12] has as its system HeLa. The experiment in a line: Induction of double stranded DNA breaks in human HeLa cells assessed as gamma-H2Ax phosphorylation at 1 uM after 24 to 48 hrs by Hoechst 33342 staining-based laser confocal microscopy. The assay is classed as functional, cell-based.
For assay [13], the species on record is Homo sapiens. The experiment in a line: Selectivity index, ratio of IC50 for inhibition of DMPK (unknown origin) to IC50 for inhibition of ROCK2 (unknown origin).
Assay [14] deals with Rho-associated protein kinase 2 (Homo sapiens, UniProt O75116). The experiment in a line: Inhibition of ROCK2 (unknown origin) by ATP competition assay. The method in brief: as §1
The test system of assay [15] is HeLa. The experiment in a line: Cytotoxicity against human HeLa cells assessed as reduction in organization of stress fibers at 1 uM after 24 to 48 hrs by Hoechst 33342 staining-based laser confocal microscopy. It is filed as functional, cell-based.
The test system of assay [16] is HeLa. The experiment in a line: Induction of cell cycle arrest in human HeLa cells at 1 uM after 48 hrs by propidium iodide-staining based flow cytometry. It is filed as functional. The method, boiled down: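 HeLa cells serum-starved 96 h for synchronization, then released and treated 48 h. Fixed in ice-cold 70% ethanol 1 h, stained with propidium iodide 50 μg/mL plus RNase A 0.2 mg/mL for 15 min at 37 °C, and analyzed by FACS.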
In general terms: In flow cytometry, cells or beads pass a laser one at a time.

Another assay concerns A-375. The experiment in a line: Induction of double stranded DNA breaks in human A375 cells assessed as gamma-H2Ax phosphorylation at 1 uM after 24 to 48 hrs by Hoechst 33342 staining-based laser confocal microscopy. It is filed as functional, cell-based.
The target in assay [17] is T2, Rho-associated protein kinase (Homo sapiens). The experiment in a line: Inhibition of ROCK in human Hela cells assessed as reduction in cell spreading at 2 uM by phalloidin-based immunofluorescence assay. The method, boiled down: as §5
Assay [18] relates to Quadruplex DNA. The experiment in a line: Binding affinity to 6-FAM labeled human proto-oncogene sequence FMycT G-quadruplex DNA assessed as change in melting temperature at 1 uM in presence of K+ buffer (1 mM KCl, 99 mM LiCl, 10 mM Li cacodylate) by FRET assay. The assay is classed as nucleic-acid assay. The method, boiled down: as §3

The source made the active and inactive calls. The calls are words filed in the database; no cut-off is given here.

The IC50 is the concentration needed to halve the response being measured. Read a high IC50 as lower potency. The term ΔTm denotes the change in melting temperature against a reference sample.

Rho-associated protein kinase 1, sequence (Q13464 whole entry): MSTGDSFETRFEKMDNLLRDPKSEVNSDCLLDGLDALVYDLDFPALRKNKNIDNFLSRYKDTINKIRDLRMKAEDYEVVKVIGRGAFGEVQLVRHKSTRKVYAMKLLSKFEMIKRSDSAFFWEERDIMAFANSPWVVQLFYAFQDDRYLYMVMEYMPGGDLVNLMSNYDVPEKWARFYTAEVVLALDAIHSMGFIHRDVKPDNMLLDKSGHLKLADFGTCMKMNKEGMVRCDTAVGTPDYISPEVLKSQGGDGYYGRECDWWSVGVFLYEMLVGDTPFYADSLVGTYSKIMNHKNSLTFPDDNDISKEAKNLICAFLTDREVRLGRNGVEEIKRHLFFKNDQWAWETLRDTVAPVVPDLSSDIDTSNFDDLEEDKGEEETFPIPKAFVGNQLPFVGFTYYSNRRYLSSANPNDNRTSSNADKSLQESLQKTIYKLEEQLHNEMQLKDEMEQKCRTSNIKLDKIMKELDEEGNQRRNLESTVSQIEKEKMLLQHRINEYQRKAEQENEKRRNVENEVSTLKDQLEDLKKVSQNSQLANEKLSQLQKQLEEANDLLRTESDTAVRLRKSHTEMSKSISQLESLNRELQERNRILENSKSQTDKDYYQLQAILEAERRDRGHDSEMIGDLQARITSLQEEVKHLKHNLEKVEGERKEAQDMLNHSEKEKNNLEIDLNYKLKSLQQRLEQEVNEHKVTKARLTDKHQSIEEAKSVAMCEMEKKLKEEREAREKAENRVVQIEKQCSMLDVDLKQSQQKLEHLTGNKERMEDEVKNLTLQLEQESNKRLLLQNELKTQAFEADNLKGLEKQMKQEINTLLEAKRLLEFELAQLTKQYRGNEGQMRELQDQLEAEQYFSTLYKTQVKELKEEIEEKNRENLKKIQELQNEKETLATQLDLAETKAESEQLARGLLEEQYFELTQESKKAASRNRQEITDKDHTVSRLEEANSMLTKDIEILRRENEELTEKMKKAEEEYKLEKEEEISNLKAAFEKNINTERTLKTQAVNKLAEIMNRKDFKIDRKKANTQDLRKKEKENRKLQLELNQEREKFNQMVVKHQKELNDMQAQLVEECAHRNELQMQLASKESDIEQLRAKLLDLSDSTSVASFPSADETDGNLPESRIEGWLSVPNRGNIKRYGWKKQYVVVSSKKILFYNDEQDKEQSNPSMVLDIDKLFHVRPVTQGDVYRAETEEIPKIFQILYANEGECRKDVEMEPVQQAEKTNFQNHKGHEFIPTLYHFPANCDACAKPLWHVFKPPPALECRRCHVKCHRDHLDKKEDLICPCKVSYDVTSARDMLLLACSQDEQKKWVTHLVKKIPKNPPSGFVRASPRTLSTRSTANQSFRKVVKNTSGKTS
T2 sequence (O75116 whole entry, looked up): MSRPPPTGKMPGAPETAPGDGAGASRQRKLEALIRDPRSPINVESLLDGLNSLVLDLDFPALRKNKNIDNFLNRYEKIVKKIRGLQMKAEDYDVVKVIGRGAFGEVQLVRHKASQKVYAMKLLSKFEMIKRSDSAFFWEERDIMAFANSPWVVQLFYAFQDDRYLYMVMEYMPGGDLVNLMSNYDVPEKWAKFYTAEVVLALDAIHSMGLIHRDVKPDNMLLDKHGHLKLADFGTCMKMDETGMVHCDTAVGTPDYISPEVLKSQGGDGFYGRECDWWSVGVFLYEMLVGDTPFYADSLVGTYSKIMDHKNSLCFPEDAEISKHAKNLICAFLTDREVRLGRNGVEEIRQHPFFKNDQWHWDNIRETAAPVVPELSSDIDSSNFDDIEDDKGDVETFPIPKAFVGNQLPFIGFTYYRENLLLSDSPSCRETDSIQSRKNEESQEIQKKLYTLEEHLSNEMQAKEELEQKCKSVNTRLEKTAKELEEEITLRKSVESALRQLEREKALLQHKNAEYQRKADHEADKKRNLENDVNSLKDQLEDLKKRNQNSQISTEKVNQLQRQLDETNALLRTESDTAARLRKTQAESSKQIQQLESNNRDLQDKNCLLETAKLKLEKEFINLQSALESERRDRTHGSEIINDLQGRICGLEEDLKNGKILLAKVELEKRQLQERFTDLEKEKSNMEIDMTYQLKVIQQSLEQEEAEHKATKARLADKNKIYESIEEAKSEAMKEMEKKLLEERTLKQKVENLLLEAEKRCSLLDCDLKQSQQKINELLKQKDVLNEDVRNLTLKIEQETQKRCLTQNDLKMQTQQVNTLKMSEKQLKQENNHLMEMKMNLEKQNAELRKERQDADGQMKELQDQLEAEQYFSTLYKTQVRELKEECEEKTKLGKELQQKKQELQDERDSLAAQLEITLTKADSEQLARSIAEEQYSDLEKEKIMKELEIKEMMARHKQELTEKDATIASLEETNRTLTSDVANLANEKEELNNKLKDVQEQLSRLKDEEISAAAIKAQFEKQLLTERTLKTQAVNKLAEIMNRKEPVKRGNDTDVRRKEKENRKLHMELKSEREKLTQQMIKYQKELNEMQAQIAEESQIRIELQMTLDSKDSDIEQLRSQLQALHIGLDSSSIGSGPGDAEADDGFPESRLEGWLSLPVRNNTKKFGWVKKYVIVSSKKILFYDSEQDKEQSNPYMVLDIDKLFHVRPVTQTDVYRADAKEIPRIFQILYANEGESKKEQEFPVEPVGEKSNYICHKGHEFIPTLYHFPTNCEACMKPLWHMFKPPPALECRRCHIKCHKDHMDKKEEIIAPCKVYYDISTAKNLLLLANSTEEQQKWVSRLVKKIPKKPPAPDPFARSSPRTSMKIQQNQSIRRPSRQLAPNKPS
T2 sequence (Q13464 whole entry, looked up): as the sequence (Q13464 whole entry) above
Rho-associated protein kinase 2, sequence (O75116 whole entry): as the sequence (O75116 whole entry, looked up) above

Consider `c1cc(-c2cnco2)nc(-c2cnc(-c3cccc(-c4cccc(-c5ncc(-c6cccc(-c7cnco7)n6)o5)n4)n3)o2)c1`, for which the 50% inhibitory concentration (IC50) in assay [1] is above 1000 nM; in the assay on U-87 MG, 246 nM; in the assay with M21 [2] it was 1580 nM; on Myotonin-protein kinase it was above 1000 nM; in the assay with M21 [7], 3570 nM; in the assay on NCI-H358 it was 3750 nM. In assay [14], this compound showed an IC50 of 851 nM. Moreover, the ΔTm with Quadruplex DNA [3] was in the range of 6 to 9 °C. Also, the Activity entry with Quadruplex DNA [4] and in the assay on Quadruplex DNA [9] was “Dose-dependent effect” each time. For the same compound, the Ka worked out at 16 ×10⁶ /M in the assay with Quadruplex DNA [4], 3 ×10⁶ /M with dsDNA [5] and 3.9 ×10⁶ /M with Quadruplex DNA [9]. In addition, the outcome with A549 and in the assay with HeLa [15] was Active. The result with dsDNA [6], in the assay on HeLa [10], in the assay on HeLa [12], with HeLa [16] and in the assay on A-375 was inactive. The Ratio IC50 in the assay listed under Homo sapiens [8] and in the assay listed under Homo sapiens [13] was 1.4 in each case. Further, the inhibition result in [11] and in [17] was “Active” each time.
For the compound `c1cc(-c2cnco2)nc(-c2cnc(-c3cccc(-c4ncc(-c5cccc(-c6cnco6)n5)o4)n3)o2)c1`, the IC50 in [1] was above 1000 nM; in the assay on U-87 MG it was 440 nM; in the assay with M21 [2], 1560 nM; at Myotonin-protein kinase it was above 1000 nM; in the assay on M21 [7], 7240 nM; in the assay with NCI-H358, 7700 nM. Moreover, the IC50 in assay [14] worked out at 29 nM. Further, the ΔTm is 6 to 9 °C in the assay on Quadruplex DNA [3] and 3.4 to 6.4 °C in the assay with Quadruplex DNA [18]. In addition, the Activity result in the assay with Quadruplex DNA [4] and in the assay with Quadruplex DNA [9] was “Dose-dependent effect” throughout. The Ka amounted to 19 ×10⁶ /M in the assay on Quadruplex DNA [4], 0.9 ×10⁶ /M in the assay with dsDNA [5] and 6.7 ×10⁶ /M in the assay on Quadruplex DNA [9]. Further, the outcome in the assay on A549 and in the assay on HeLa [15] was Active. For the same compound, the result with dsDNA [6], with HeLa [10], in the assay with HeLa [12], in the assay on HeLa [16] and in the assay on A-375 was inactive. In addition, the Ratio IC50 in the assay listed under Homo sapiens [8] and in the assay listed under Homo sapiens [13] was above 50 in each case. In addition, the inhibition entry in assay [11] and in assay [17] was “Active” in each case.
As to `CN(C)CCOc1cc(-c2ncc(-c3cccc(-c4cnco4)n3)o2)nc(-c2ncc(-c3cccc(-c4cnco4)n3)o2)c1`, the figures for the IC50 (in assay [1]; at Myotonin-protein kinase; in assay [14]) were above 1000 nM, above 1000 nM and 20 nM, respectively. Also, the results for the ΔTm in the assay on Quadruplex DNA [3] and in the assay on Quadruplex DNA [18] were 6 to 9 °C and 3.4 to 6.4 °C, respectively. Also, the Activity entry in the assay with Quadruplex DNA [4] and in the assay on Quadruplex DNA [9] was “Dose-dependent effect” each time. Further, the Ka turned out to be 22 ×10⁶ /M in the assay on Quadruplex DNA [4], 1 ×10⁶ /M with dsDNA [5] and 2.5 ×10⁶ /M in the assay with Quadruplex DNA [9]. Also, the result with dsDNA [6], with HeLa [10] and in the assay with HeLa [12] was inactive. The Ratio IC50 in the assay listed under Homo sapiens [8] and in the assay listed under Homo sapiens [13] was above 50 each time. The inhibition result in [11] and in [17] was “Active” throughout. In addition, the result with HeLa [15] was Active.
